The values that follow come from PMC4464950 (Dalton transactions (Cambridge, England : 2003), 2015).

The subject of experiment [1] is HCT116 (colon carcinoma) cells. The experiment can be described thus: Trypan blue exclusion cell growth inhibition, HCT116. It is filed as cell-based, human. An outline of the steps: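 HCT116 cells were grown in RPMI 1640 + 10% FBS at 37 °C, humidified 5% CO2, and seeded at 1 × 10⁴ cells/well with test compound. After 48 h, cells were mixed 1:1 with 0.4% trypan blue and counted on a haemocytometer, in triplicate. Points are means of four samples over three experiments. IC50/IC75/IC90 came from sigmoidal fits. Selectivity = IC50 in […] ÷ IC50 in cancer cells.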

In the next experiment the test system is plasmid (pBR322) DNA. The experiment can be described thus: Electrophoresis mobility shift assay with plasmid DNA. The format is binding. To be noted: metal/DNAbp ratios 0.25-2.0; 37 °C, 20 h. An outline of the steps:
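pBR322 plasmid DNA (20 µg/mL) in 5 mM Tris/HCl, 50 mM NaClO4, pH 7.39, was incubated with test compound at metal complex:DNA bp ratios of […], 37 °C, 20 h, in the dark. Free DNA and cisplatin-treated DNA served as controls. Samples ran on 1% agarose in TAE, 80 V for 1.5 h, then were GelRed-stained 30 min.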

Another experiment addresses cytochrome c (Equus caballus, UniProt P00004). The experiment can be described thus: ESI-MS metallodrug-protein interaction, cytochrome c. It is filed as binding. As to conditions: 3:1 metal/protein, 24 h RT, 20 mM ammonium acetate pH 6.8. An outline of the steps:
(§1)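 Each protein (100 µM) in 20 mM ammonium acetate, pH 6.8, was mixed with test compound at a 3:1 metal/protein ratio and held 24 h at RT. Samples were diluted 20-fold with water and infused directly at 5 µl/min into an ESI Orbitrap (spray 3.1 kV, capillary 45 V, 220 °C, resolution 100,000 at m/z 400). Monoisotopic and average masses were obtained by deconvolution.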

The next experiment deals with T1, RNase A (Bos taurus, UniProt P61823).
T1 sequence (P61823 27-150): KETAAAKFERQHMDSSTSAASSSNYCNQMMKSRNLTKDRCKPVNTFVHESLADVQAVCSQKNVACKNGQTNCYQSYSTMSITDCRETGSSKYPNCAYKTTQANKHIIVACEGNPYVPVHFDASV
The experiment is described as follows: ESI-MS metallodrug-protein interaction, RNase. To be noted: 3:1 metal/protein, 24 h RT, 20 mM ammonium acetate pH 6.8. It is filed as binding. An outline of the steps:
as §1

cytochrome c, sequence (P00004 whole entry, the tested form may be a part): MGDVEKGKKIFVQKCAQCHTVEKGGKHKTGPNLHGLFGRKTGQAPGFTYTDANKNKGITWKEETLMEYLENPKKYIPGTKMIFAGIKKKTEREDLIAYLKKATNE

Turning to `Cc1ccc(C(C)C)cc1.Cc1ccc(C(C)C)cc1.[Cl][Ru][Cl].[Cl][Ru][Cl]` [a (Ru), [Ru(p-cymene)Cl(µ-Cl)]2], the “IC75 HCT116” value in experiment [1] (48 h incubation, compounds dissolved in DMSO (1%), Trypan blue) came out at 313.3 ± 7.1 µM. In addition, the “Calculated tumour selectivity (IC50 L929/IC50 HCT116)” value in experiment [1] (IC50 normal cells divided by IC50 cancer cells) is 3.3. The “Effect on mobility of supercoiled form (Form I) of plasmid DNA” value in the experiment on plasmid (pBR322) DNA is listed as “did not affect the mobility”. Further, the “Interaction with cytochrome c (ESI-MS adducts)” value at cytochrome c is “protein binding of a Ru(p-cymene) fragment”. Also, the “Interaction with RNase (ESI-MS adducts)” value at RNase A is “protein binding of a Ru(p-cymene) fragment”.
